PMC7790458 (Journal of the American Chemical Society, 2020)

Columns and labels:
E. coli ΔbamBΔtolC = assay: MIC, CLSI broth microdilution; format: cell-based; conditions: MH-II broth with dipyridyl
[1] = Cleavage of acc peptide by human serum; format: in vitro ADME; conditions: fluorescence (Figure S8)
Outline: (§1)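 Substrate is an N-acetylated peptide with 7-amino-4-carbamoylmethylcoumarin (acc) coupled directly to the P1 residue as an antibiotic surrogate, made by solid-phase synthesis. The substrate is incubated in human or mouse serum, and cleavage is followed as release of free fluorescent amino coumarin.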

[2] = system: periplasmic extract of E. coli K12 MG1655; assay: acc release from fluorogenic peptides in periplasmic extract; format: biochemical; conditions: HPLC analysis (Figure S9)
[3] = Cleavage of acc peptide by mouse serum; format: in vitro ADME; conditions: compared with human serum
Outline: as §1

E. coli ΔsurA = assay: MIC, CLSI broth microdilution; format: cell-based; conditions: MH-II broth with dipyridyl
S. aureus Newman = assay: MIC, CLSI broth microdilution; format: cell-based; conditions: MH-II broth with dipyridyl

Compound | MIC (E. coli ΔbamBΔtolC) | half-life of acc release [1] [h] | substrate consumption at the end of the reaction [2] | cleavage by mouse serum [3] | MIC (E. coli ΔsurA) [µM] | MIC (S. aureus Newman) [µM]
CC(=O)NC[C@H]1CN(c2ccc(N3CCN(C(=O)CO)CC3)c(F)c2)C(=O)O1 [eperezolid] | susceptible | – | – | – | – | –
Ac-WSPKYM-acc [compound 1] | – | 3 to 4 | fully consumed | cleaved more rapidly | – | –
eperezolid-NH2 [compound 5] | > 171 µM | – | – | – | 43 | 43
